Activity calls are given as the source filed them. No cut-off for these calls is given here.
Tests used:
[1] = biological target: T1, Gastrin/cholecystokinin type B receptor (Homo sapiens) (UniProt P32239); assay: Activity at CCK2R (unknown origin) expressed in CHO cells assessed as stimulation of intracellular calcium responses; assay type: functional, cell-based
T1 sequence (whole entry): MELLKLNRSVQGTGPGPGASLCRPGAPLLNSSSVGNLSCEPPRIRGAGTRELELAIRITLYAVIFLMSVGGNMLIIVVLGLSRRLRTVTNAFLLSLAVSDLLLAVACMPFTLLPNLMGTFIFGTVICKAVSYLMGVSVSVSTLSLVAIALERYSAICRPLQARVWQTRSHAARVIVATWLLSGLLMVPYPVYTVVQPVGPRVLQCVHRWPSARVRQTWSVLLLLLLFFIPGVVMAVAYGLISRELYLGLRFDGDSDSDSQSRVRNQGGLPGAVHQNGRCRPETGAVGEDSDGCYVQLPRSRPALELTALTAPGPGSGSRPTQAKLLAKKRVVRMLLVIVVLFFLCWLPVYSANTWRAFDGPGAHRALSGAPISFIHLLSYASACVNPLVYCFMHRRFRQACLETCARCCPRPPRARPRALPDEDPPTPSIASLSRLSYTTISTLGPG
Outline: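 Intact CHO cell lines stably expressing CCK1R or CCK2R; intracellular calcium measured after adding compound alone. […] Peak responses and EC50 values taken from concentration-response curves. Duplicate determinations, at least three independent experiments, means ± S.E.M.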

[2] = biological target: T2, Cholecystokinin receptor type A (Homo sapiens, UniProt P32238, T117V/T118S); assay type: cell-based, CHO
T2 sequence (P32238 whole entry T117V/T118S): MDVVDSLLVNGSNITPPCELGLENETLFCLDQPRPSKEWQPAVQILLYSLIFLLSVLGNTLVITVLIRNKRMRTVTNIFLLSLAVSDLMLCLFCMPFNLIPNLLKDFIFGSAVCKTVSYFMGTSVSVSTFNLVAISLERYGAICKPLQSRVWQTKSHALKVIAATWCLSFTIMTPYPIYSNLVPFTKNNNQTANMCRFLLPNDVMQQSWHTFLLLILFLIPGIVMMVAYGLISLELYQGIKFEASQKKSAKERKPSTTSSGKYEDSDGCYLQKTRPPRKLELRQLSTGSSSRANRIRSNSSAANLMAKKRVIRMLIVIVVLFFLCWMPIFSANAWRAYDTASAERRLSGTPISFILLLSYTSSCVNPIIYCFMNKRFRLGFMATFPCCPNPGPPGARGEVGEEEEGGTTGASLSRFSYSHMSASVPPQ

[3] = biological target: T3, Cholecystokinin receptor type A (Homo sapiens, UniProt P32238); assay type: cell-based; details: cho
[4] = biological target: T4, Cholecystokinin receptor type A (Homo sapiens, UniProt P32238, L356H); assay type: cell-based, CHO
T4 sequence (P32238 whole entry L356H): as the sequence (P32238 whole entry T117V/T118S) above, with V117T, S118T, L356H counted along it

[5] = biological target: T5, Cholecystokinin receptor type A (Homo sapiens) (UniProt P32238); details: CHO, 1 uM
T5 sequence (whole entry): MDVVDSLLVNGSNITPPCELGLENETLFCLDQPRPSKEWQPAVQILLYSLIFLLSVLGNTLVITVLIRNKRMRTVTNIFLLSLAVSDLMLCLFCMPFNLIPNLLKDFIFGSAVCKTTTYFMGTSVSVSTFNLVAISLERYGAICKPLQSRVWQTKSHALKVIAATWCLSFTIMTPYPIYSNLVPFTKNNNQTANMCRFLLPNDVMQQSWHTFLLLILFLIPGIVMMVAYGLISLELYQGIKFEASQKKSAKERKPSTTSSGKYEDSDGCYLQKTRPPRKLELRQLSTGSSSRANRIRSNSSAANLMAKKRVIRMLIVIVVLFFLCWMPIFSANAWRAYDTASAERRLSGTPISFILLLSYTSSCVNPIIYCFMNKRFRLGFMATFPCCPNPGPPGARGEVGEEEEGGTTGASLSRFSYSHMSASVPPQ

[6] = biological target: T4, Cholecystokinin receptor type A; assay type: cell-based, CHO; remark: listed apart in the source
[7] = biological target: T6, Gastrin/cholecystokinin type B receptor (Homo sapiens, UniProt P32239); assay type: cell-based, CHO
T6 sequence (P32239 whole entry): T1 sequence (whole entry)

[8] = biological target: T2, Cholecystokinin receptor type A; assay type: cell-based, CHO; remark: listed apart in the source
[9] = biological target: T7, Cholecystokinin receptor type A (Homo sapiens, UniProt P32238, N98T); assay type: cell-based, CHO
T7 sequence (P32238 whole entry N98T): as the sequence (P32238 whole entry T117V/T118S) above, with N98T, V117T, S118T counted along it

[10] = biological target: T3, Cholecystokinin receptor type A; assay type: cell-based; details: cho; remark: listed apart in the source
[11] = biological target: T3, Cholecystokinin receptor type A; assay type: cell-based; details: cho; remark: listed apart in the source
[12] = biological target: T6, Gastrin/cholecystokinin type B receptor; assay type: cell-based, CHO; remark: listed apart in the source
[13] = biological target: T7, Cholecystokinin receptor type A; assay type: cell-based, CHO; remark: listed apart in the source
[14] = biological target: T8, Cholecystokinin receptor type A (Homo sapiens, UniProt P32238); assay: Activity at CCK1R (unknown origin) expressed in CHO cells assessed as stimulation of intracellular calcium responses; assay type: functional, cell-based
T8 sequence (P32238 whole entry): T5 sequence (whole entry)
Outline: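 Intact CHO cell lines stably expressing CCK1R or CCK2R; intracellular calcium measured after adding compound alone. Peak responses and EC50 values taken from concentration-response curves. Duplicate determinations, at least three independent experiments, means ± S.E.M.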

[15] = biological target: T6, Gastrin/cholecystokinin type B receptor; assay type: cell-based, CHO; remark: listed apart in the source
[16] = biological target: T8, Cholecystokinin receptor type A; assay type: functional, cell-based; details: cho
[17] = biological target: T8, Cholecystokinin receptor type A; assay type: cell-based, CHO
[18] = biological target: T8, Cholecystokinin receptor type A; assay type: cell-based, CHO; remark: listed apart in the source

Row | Compound | Activity [1] | IC50 [2] [nM] | IC50 [3] [nM] | IC50 [4] [nM] | inhibition [5] | IC50 [6] [nM] | IC50 [7] [nM] | IC50 [8] [nM] | IC50 [9] [nM] | IC50 [10] [nM] | IC50 [11] | IC50 [12] [nM] | IC50 ([13]; read-out: IC50) [nM] | EC50 [14] [nM] | IC50 ([13]; cho) | IC50 [15] [nM] | EC50 [16] | IC50 [17] [nM] | IC50 [18] [nM]
1 | COc1ccc(N(C)C(=O)CN2C(=O)C(NC(=O)Nc3ccccc3)C(=O)N(c3ccccc3)c3ccccc32)cc1 (stereo not given) | inactive | 50.2 | > 1000 | 233 | inactive | 153 | 48.6 | 334 | 40.3 | 151 | Not Active | 20.3 | 875 | 90 | – | – | – | – | –
2 | O=C(CN1C(=O)C(NC(=O)Nc2ccccc2)C(=O)N(c2ccccc2)c2ccccc21)Nc1ccccc1 (stereo not given) | inactive | – | – | – | inactive | – | – | – | – | – | Not Active | – | – | – | Not Active | – | – | – | –
3 | CC(C)N(C(=O)CN1C(=O)[C@H](NC(=O)Nc2cccc(C(=O)O)c2)C(=O)N(c2ccccc2)c2ccccc21)c1ccccc1 | inactive | – | – | – | – | – | 5.6 | – | – | – | – | – | – | 0.8 | – | 2.7 | Not Active | 128 | 105
